Test [1] has as its target Proteasome Macropain subunit (Homo sapiens) (UniProt P49721). In words: Selectivity ratio of IC50 for trypsin-like activity of proteasome in human RPMI-8226 cells to IC50 for trypsin-like activity of proteasome in human NCI-H929 cells. It counts as cell-based.
Test [2] is described as follows: Inhibition of chymotrypsin-like activity of rabbit 26s proteasome beta 5 subunit assessed as hydrolysis of Suc-LLVY-amc fluorogenic substrate preincubated for 30 mins followed by substrate addition measured for 30 mins by fluorescence plate reader analysis. More on the design: species or system Oryctolagus cuniculus. The method in brief:
(§1)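 Purified rabbit-muscle 26S proteasome (final 3 µg/mL) preincubated 30 min with a range of inhibitor concentrations. Slopes expressed as % of mock; IC50 by four-parameter least-squares fit.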

The target in test [3] is T1, Proteasome Macropain subunit MB1 (Homo sapiens, UniProt P28074).
T1 sequence (P28074 whole entry): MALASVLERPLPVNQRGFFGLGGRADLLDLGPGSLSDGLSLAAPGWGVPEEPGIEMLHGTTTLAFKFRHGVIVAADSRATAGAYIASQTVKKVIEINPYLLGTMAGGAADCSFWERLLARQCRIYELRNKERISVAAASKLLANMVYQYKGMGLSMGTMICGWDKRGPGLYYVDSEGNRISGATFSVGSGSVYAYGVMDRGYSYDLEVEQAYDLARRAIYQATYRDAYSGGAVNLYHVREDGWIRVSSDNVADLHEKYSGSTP
Briefly: Inhibition of chymotrypsin-like activity of proteasome in human NCI-H929 cells after 6 hrs by proteasomeGlo assay. Format: cell-based. The method in brief:
(§2)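 Cells then pelleted, resuspended in PBS and mixed with site-specific luminogenic substrates in lysis/assay buffer. Mixing 3 min, then 17 min in the dark before luminescence, triplicate per substrate/point. Activity as % of mock; IC50 from a four-parameter nonlinear fit.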

Test [4] in a line: Inhibition of caspase-like activity of rabbit 26s proteasome beta 1 subunit assessed as hydrolysis of Acn-LPnLD-amc fluorogenic substrate preincubated for 30 mins followed by substrate addition measured for 30 mins by fluorescence plate reader analysis. On the set-up: species or system Oryctolagus cuniculus. The method in brief: as §1
The species named for the next test is Oryctolagus cuniculus. In words: Selectivity ratio of IC50 for chymotrypsin-like activity of rabbit 26s proteasome beta 5 subunit to IC50 for trypsin-like activity of rabbit 26s proteasome beta 2 subunit. The method in brief:
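Purified rabbit-muscle 26S proteasome (final 3 µg/mL) preincubated 30 min with a range of inhibitor concentrations. […] Amc release read continuously for 30 min (ex 380/em 460 nm). Slopes expressed as % of mock; IC50 by four-parameter least-squares fit.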

The target in test [5] is T1, Proteasome Macropain subunit MB1. Briefly: Inhibition of chymotrypsin-like activity of proteasome in human RPMI-8226 cells after 6 hrs by proteasomeGlo assay. It counts as cell-based. The method in brief: as §2
Test [6] is described as follows: Inhibition of trypsin-like activity of rabbit 26s proteasome beta 2 subunit assessed as hydrolysis of Ac-RLR-amc fluorogenic substrate preincubated for 30 mins followed by substrate addition measured for 30 mins by fluorescence plate reader analysis. More on the design: species or system Oryctolagus cuniculus. The method in brief: as §1
The next test deals with NCI-H929. Briefly: Inhibition of cathepsin in human NCI-H929 cells assessed as hydrolysis of Z-FR-amc fluorogenic substrate after 6 hrs. Format: cell-based. The method in brief:
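NCI-H929 cells treated 6 h, washed and permeabilized on ice with 0.05% digitonin in Tris pH 7.5 sucrose buffer. Cytosol removed by centrifugation, then the pellet lysed in Bis-Tris pH 5.5/CHAPS buffer. Protein-normalized extract added to 40 µM Z-FR-amc in phosphate pH 6.0, EDTA, DTT. Fluorescence read continuously for 30 min; rate from slopes.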

Test [7] is described as follows: Inhibition of chymotrypsin-like activity of yeast 20s proteasome beta 5 subunit assessed as hydrolysis of Suc-LLVY-amc fluorogenic substrate after 15 mins by fluorescence spectrophotometry. More on the design: species or system Saccharomyces cerevisiae.

Calls of active or inactive are those of the source. The calls are words filed in the database; no cut-off is given here.

Proteasome Macropain subunit (Homo sapiens), sequence (P49721 whole entry): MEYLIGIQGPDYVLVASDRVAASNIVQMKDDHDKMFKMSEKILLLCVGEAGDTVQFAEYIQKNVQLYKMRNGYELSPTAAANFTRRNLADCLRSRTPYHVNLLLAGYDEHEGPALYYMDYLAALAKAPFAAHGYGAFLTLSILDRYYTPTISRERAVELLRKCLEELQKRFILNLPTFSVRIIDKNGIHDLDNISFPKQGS

As for `Cc1c(O)cccc1C(=O)N[C@H](C(=O)N[C@@H](CO)C(=O)N[C@@H](CCCNC(=N)N)C(=O)[C@@]1(C)CO1)C(C)C`, the Ratio IC50 worked out at 25 in test [1] and 267 in the test listed under Oryctolagus cuniculus. Further, the IC50 in test [2] was 80 µM; in test [3], above 30 µM; in test [4], 80 µM; in test [5], above 30 µM; in test [6], 300 nM.
On to `Cc1c(O)cccc1C(=O)N[C@H](C(=O)N[C@@H](CO)C(=O)N[C@H](/C=C/S(C)(=O)=O)Cc1ccc(CN)cc1)C(C)C`, for which the values for the IC50 in test [4] and in test [7] were 21 µM and 19.3 µM, respectively. Besides, in the test on NCI-H929, the inhibition result is “inactive”.

The values are drawn from ChEMBL document CHEMBL2321678, “Incorporation of non-natural amino acids improves cell permeability and potency of specific inhibitors of proteasome trypsin-like sites” (J Med Chem, 2013).
